ChEMBL document CHEMBL3112447, “Discovery of 1-methyl-1H-imidazole derivatives as potent Jak2 inhibitors” (J Med Chem, 2014)

Experiments:
[1] = test system: Mus musculus; experiment: Toxicity in SCID mouse xenografted with human UKE1 cells assessed as body weight loss at 3 mg/kg, po bid administered for 14 days measured on day 31 (reference value: 7.1%); format: organism-based; set-up: dose 3 mg/kg, route oral; settings: in vivo, 336 h
Method in brief: (§1)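 UKE-1 cells mixed with matrigel implanted subcutaneously in female SCID mice. On day 15, mice randomized at a mean tumor volume of about 150 mm³. Oral gavage twice daily at 3 or 10 mg/kg, or vehicle, for 14 days. Tumor volume and body weight tracked through the dosing phase.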

[2] = Cytotoxicity against mouse BA/F3 cells expressing TEL-Tyk2 after 72 hrs by MTS assay; format: functional; settings: BaF3, 72 h
Method in brief: (§2)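 BaF3 cells transfected with the kinase domain of Jak1, Jak3 or Tyk2 (TEL fusions). Growth inhibition measured as the counter-screen for cellular selectivity.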

[3] = test system: Mus musculus; experiment: In vivo inhibition of Jak2 in mouse transfected with mouse BA/F3 cells expressing TEL-Jak2 assessed as inhibition of STAT5 phosphorylation at 3 mg/kg, po after 8 hrs by Western blotting analysis; format: functional; settings: BaF3, 8 h
Method in brief: (§3)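 Mice bearing BaF3 TEL-JAK2 cells given a single oral dose of 3, 5 or 10 mg/kg and sacrificed at various times after dosing. Spleen lysates probed for phospho-STAT5 and total STAT5 by Western blot, and pSTAT5 inhibition assessed.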

[4] = Cytotoxicity against human SET2 cells expressing Jak2 V617F mutant after 72 hrs by MTS assay; format: functional; settings: SET-2, 72 h
[5] = target: Serine/threonine-protein kinase SIK1 (Homo sapiens, UniProt P57059); experiment: Inhibition of human SIK
Method in brief: (§4)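 Panel of 82 kinases. Radiometric filter-binding assay with ATP at or near Km. Compound tested at 0.01, 0.10 and 1.0 μM. Values expressed as minimum possible fold selectivity against Jak2.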

[6] = Cytotoxicity against human UKE1 cells expressing Jak2 V617F mutant after 72 hrs by MTS assay; format: functional; settings: UKE1, 72 h
[7] = Antitumor activity against human UKE1 cells xenografted in SCID mouse assessed as tumor growth inhibition at 3 mg/kg, po bid administered for 14 days measured on day 28; format: functional; settings: read-out: TGI; method in brief: as §1
[8] = test system: Mus musculus; experiment: In vivo inhibition of Jak2 in mouse transfected with mouse BA/F3 cells expressing TEL-Jak2 assessed as inhibition of STAT5 phosphorylation at 3 to 10 mg/kg, po by Western blotting analysis; format: functional, organism-based; settings: BaF3, TDE = time-dependent effect; method in brief: as §3
[9] = test system: Canis familiaris; experiment: Oral bioavailability in beagle dog at 10 mg/kg; format: ADME, organism-based, Canis lupus familiaris; settings: in vivo
Method in brief: (§5)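 Male beagle dogs. Oral dose 10 mg/kg in 0.1% HPMC, pH 2. IV dose 2.5 mg/kg in 20% TEG/D5W. […] Clearance, Vdss, half-life and oral bioavailability (F%) derived from the plasma profiles.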

[10] = target: Non-receptor tyrosine-protein kinase TYK2 (Mus musculus, UniProt Q9R117); experiment: (§6) Inhibition of Tyk2 in mouse BA/F3 cells expressing TEL-Tyk2 assessed as inhibition of STAT5 phosphorylation by Western blotting analysis; format: cell-based; settings: baf3
Sequence of Non-receptor tyrosine-protein kinase TYK2 (Q9R117 whole entry, looked up): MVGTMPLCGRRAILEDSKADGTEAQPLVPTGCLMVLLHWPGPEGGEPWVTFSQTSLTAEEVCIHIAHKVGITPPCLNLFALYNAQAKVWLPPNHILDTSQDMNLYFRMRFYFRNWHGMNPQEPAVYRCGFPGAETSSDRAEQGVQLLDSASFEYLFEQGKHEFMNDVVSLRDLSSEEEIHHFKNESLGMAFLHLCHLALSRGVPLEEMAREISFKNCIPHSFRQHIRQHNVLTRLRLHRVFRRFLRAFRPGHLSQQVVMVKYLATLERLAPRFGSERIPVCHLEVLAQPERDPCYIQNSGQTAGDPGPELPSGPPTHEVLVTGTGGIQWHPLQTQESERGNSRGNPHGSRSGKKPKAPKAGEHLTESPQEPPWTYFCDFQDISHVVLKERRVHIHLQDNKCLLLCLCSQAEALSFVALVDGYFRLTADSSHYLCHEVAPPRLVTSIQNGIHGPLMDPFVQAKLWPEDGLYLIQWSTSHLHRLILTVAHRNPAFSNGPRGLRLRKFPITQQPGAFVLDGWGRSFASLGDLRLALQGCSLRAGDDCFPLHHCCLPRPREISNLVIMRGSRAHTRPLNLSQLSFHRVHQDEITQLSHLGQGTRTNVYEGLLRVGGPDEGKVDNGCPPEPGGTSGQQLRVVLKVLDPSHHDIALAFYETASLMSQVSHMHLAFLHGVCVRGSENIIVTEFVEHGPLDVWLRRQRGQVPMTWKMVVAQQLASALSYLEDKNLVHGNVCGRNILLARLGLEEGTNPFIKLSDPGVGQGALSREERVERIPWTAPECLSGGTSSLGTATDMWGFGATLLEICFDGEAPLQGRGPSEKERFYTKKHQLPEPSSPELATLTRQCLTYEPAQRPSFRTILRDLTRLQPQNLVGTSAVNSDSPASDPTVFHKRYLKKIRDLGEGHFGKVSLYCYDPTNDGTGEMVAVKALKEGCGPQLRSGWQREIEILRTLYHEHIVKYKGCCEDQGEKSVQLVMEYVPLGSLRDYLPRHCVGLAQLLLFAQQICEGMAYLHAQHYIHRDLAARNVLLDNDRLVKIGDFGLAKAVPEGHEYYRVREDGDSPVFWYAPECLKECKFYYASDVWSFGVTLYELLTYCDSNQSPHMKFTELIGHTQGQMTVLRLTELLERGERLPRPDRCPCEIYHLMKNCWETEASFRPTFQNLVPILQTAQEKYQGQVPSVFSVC

[11] = target: Non-receptor tyrosine-protein kinase TYK2 (Mus musculus) (UniProt Q9R117); experiment: as §6; format: cell-based; settings: BaF3
Sequence of Non-receptor tyrosine-protein kinase TYK2 (Mus musculus) (Q9R117 whole entry): as the sequence (Q9R117 whole entry, looked up) above

[12] = target: Receptor-type tyrosine-protein kinase FLT3 (Homo sapiens, UniProt P36888); experiment: Inhibition of human Flt3; method in brief: as §4
Sequence of Receptor-type tyrosine-protein kinase FLT3 (P36888 whole entry): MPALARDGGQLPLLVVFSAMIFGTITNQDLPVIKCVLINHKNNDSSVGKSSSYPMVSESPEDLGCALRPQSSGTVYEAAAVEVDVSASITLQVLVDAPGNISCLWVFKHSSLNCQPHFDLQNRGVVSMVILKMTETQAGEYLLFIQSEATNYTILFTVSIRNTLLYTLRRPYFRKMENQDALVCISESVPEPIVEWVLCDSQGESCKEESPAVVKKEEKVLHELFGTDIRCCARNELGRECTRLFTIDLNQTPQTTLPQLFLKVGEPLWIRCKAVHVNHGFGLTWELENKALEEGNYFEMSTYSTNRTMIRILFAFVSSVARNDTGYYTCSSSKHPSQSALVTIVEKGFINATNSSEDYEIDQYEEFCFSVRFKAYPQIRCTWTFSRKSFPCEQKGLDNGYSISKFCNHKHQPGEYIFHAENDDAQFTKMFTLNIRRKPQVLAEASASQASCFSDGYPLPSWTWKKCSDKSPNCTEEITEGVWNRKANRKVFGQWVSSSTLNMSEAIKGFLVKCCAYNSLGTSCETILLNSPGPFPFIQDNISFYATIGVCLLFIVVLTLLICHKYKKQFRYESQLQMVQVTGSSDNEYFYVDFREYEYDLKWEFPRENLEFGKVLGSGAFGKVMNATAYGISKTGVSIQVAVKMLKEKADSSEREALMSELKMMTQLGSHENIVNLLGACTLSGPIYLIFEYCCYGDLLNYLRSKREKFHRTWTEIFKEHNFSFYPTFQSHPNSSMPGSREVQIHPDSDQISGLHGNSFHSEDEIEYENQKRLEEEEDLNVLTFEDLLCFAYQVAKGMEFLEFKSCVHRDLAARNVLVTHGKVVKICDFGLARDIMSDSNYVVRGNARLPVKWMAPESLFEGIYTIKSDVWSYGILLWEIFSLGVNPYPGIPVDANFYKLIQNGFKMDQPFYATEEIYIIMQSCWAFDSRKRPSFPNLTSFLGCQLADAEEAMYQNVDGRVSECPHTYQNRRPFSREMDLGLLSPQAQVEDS

[13] = target: T1, Tyrosine-protein kinase JAK3 (Homo sapiens, UniProt P52333); experiment: Inhibition of Jak3 (unknown origin)
T1 sequence (P52333 whole entry): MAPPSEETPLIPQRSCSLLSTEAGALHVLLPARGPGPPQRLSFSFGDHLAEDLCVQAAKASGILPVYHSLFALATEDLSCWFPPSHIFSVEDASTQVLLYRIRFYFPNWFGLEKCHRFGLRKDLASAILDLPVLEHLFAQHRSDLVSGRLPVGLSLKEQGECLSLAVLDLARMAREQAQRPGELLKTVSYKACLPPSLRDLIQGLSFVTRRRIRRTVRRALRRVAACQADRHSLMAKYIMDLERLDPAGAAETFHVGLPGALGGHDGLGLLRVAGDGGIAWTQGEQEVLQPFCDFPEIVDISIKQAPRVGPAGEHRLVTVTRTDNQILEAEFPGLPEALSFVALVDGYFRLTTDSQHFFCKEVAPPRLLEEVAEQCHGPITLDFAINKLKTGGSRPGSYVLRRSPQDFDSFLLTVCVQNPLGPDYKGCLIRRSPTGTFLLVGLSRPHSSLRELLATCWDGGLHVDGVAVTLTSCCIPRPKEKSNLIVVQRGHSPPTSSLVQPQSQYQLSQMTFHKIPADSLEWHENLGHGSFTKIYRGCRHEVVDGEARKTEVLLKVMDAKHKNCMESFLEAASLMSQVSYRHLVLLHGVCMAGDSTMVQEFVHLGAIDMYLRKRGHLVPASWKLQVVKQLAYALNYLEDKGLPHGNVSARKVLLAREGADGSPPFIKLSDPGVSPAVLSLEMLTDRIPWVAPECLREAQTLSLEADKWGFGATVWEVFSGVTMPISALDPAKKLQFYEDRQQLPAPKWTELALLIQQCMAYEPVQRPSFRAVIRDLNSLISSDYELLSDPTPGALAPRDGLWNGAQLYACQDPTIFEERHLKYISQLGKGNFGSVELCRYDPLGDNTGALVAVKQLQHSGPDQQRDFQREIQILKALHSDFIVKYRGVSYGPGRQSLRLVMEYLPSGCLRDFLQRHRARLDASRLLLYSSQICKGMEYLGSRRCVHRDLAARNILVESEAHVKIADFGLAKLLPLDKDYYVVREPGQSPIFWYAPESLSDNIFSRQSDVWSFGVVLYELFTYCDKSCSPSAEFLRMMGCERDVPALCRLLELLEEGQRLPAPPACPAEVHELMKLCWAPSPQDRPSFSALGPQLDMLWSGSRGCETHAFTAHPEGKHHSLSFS

[14] = target: Casein kinase II subunit alpha' (Homo sapiens, UniProt P19784); experiment: Inhibition of human CK2alpha2; method in brief: as §4
Sequence of Casein kinase II subunit alpha' (P19784 whole entry): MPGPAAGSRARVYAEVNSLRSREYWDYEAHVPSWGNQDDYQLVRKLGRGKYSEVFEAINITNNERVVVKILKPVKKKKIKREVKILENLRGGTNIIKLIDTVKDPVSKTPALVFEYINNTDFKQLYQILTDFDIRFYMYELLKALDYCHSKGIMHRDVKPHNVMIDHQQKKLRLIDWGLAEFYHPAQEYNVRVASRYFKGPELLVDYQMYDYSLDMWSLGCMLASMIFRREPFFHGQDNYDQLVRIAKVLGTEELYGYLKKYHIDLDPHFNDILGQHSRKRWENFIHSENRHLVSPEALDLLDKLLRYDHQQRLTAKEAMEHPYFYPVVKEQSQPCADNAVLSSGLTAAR

[15] = Half life in beagle dog at 2.5 mg/kg, iv; format: ADME, organism-based, Canis lupus familiaris; set-up: dose 2.5 mg/kg, route intravenous; settings: in vivo; method in brief: as §5
[16] = target: Tyrosine-protein kinase ABL1 (Homo sapiens, UniProt P00519); experiment: Inhibition of human Abl; method in brief: as §4
Sequence of Tyrosine-protein kinase ABL1 (P00519 whole entry): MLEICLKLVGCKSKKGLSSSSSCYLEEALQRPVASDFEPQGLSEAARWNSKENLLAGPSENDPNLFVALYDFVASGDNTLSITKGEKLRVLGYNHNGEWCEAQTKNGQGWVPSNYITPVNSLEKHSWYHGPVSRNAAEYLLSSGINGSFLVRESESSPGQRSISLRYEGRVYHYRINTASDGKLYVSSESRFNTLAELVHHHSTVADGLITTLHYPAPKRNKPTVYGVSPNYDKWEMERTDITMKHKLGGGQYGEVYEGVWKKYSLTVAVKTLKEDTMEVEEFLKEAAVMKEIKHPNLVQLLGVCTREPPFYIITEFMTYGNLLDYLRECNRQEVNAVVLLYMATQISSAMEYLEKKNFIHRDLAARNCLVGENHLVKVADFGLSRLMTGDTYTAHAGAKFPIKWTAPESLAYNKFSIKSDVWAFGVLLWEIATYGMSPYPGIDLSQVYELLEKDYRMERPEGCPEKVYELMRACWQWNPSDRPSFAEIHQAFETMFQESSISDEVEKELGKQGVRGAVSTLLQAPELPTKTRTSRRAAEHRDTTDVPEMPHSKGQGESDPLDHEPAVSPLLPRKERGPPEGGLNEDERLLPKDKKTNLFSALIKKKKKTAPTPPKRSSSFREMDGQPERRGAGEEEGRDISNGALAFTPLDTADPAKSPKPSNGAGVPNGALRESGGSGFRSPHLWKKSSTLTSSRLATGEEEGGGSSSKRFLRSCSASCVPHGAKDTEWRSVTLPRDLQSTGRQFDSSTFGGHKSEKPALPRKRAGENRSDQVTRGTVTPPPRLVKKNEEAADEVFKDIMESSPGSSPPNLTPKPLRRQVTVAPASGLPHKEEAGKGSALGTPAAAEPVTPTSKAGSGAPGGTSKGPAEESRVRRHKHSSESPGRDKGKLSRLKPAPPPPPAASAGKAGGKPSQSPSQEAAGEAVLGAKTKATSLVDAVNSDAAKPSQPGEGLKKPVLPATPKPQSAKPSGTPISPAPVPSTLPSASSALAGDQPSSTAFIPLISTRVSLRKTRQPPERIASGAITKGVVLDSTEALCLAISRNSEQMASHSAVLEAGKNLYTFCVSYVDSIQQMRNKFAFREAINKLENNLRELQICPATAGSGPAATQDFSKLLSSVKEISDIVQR

[17] = target: High affinity nerve growth factor receptor (Homo sapiens, UniProt P04629); experiment: Inhibition of human TrkA; method in brief: as §4
[18] = test system: Mus musculus; experiment: In vivo inhibition of Jak2 in mouse transfected with mouse BA/F3 cells expressing TEL-Jak2 assessed as inhibition of STAT5 phosphorylation at 3 mg/kg, po after 6 hrs by Western blotting analysis; format: functional; settings: BaF3, 6 h; method in brief: as §3
[19] = Cytotoxicity against mouse BA/F3 cells expressing TEL-Jak1 after 72 hrs by MTS assay; format: functional; settings: BaF3, 72 h; method in brief: as §2
[20] = target: Aurora kinase A (Homo sapiens, UniProt O14965); experiment: Inhibition of human aurora A kinase; method in brief: as §4
[21] = target: T1, Tyrosine-protein kinase JAK3; experiment: Inhibition of human JAK3; method in brief: as §4
[22] = target: Vascular endothelial growth factor receptor 3 (Homo sapiens, UniProt P35916); experiment: Inhibition of human Flt4; method in brief: as §4
Sequence of Vascular endothelial growth factor receptor 3 (P35916 whole entry): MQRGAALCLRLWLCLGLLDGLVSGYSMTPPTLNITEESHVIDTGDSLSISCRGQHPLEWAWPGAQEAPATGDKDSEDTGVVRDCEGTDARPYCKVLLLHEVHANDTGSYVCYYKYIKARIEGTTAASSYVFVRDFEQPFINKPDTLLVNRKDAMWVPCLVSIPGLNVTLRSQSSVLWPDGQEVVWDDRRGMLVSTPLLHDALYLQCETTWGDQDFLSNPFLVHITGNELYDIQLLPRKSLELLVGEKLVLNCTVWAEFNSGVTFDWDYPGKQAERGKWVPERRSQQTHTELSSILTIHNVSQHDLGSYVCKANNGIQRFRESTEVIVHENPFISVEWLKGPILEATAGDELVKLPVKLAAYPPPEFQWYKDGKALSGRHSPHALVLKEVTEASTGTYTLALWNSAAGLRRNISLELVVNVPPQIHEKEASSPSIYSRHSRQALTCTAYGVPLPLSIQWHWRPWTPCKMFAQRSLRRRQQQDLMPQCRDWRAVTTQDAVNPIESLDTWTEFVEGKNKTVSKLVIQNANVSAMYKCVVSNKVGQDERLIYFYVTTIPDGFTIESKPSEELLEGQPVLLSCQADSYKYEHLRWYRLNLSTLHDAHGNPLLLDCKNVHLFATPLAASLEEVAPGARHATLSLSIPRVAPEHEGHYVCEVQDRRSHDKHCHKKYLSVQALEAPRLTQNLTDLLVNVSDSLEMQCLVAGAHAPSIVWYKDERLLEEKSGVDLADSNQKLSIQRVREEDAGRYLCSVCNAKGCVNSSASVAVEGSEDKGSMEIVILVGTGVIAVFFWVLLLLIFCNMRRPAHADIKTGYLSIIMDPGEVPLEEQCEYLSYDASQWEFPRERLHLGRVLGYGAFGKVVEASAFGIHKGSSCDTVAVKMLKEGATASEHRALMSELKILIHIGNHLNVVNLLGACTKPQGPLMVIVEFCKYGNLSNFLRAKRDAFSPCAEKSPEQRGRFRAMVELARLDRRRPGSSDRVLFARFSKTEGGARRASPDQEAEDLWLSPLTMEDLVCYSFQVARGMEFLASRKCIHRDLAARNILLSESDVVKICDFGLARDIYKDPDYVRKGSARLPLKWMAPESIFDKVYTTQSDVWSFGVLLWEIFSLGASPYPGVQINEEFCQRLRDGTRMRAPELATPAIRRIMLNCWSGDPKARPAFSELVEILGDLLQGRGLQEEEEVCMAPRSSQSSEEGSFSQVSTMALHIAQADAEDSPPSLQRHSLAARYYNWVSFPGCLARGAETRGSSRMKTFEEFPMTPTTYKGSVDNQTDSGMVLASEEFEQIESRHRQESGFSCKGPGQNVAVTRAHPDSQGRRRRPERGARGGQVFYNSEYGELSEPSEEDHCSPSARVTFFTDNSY

[23] = Half life in beagle dog at 10 mg/kg, po; format: ADME, organism-based, Canis lupus familiaris; set-up: dose 10 mg/kg, route oral; settings: in vivo; method in brief: as §5

C[C@H](Nc1nc(Nc2cn(C)cn2)c2cc[nH]c2n1)c1ncc(F)cn1
Activity [1]: 7.2%
GI50 [2]: 760 nM
inhibition in vivo at 3 mg/kg [3]: 30%
GI50 [4]: 14 nM
IC50 [5]: 190 nM
GI50 [6]: 55 nM
inhibition in vivo at 3 mg/kg [7]: 50%
inhibition [8]: tde
F [9]: 64%
IC50 [10]: 240 nM
inhibition [11]: Dose-dependent effect
IC50 [12]: 45 nM
IC50 [13]: 220 nM
IC50 [14]: 2.7 nM
half-life [15]: 12.4 h
IC50 [16]: 25 nM
IC50 [17]: 35 nM
inhibition in vivo at 3 mg/kg [18]: 80%
GI50 [19]: 220 nM
IC50 [20]: 58 nM
IC50 [21]: 35 nM
IC50 [22]: 40 nM
half-life [23]: 7.6 h
